Assay results published in ChEMBL document CHEMBL2057150, “The synthesis and SAR of calcitonin gene-related peptide (CGRP) receptor antagonists derived from tyrosine surrogates. Part 1” (Bioorg Med Chem Lett, 2012).
Active and inactive are the calls of the source. The calls are words filed in the database; no cut-off is given here.

Assays:
[1] = molecular target: Calcitonin gene-related peptide type 1 receptor (Homo sapiens, UniProt O60894+Q16602); assay: Displacement of [125I]CGRP from CGRP receptor in human SK-N-MC cell membrane after 2 hrs; type: cell membranes
Cytochrome P450 3A4 [2] = molecular target: T1, Cytochrome P450 3A4 (Homo sapiens, UniProt P08684); assay: Inhibition of human recombinant CYP3A4 expressed in baculo-virus infected insect microsomes using benzyloxyresorufin as substrate after 45 mins by fluorescence detection assay; type: ADME, Microsome
Cytochrome P450 3A4 [3] = molecular target: T1, Cytochrome P450 3A4; assay: Inhibition of human recombinant CYP3A4 expressed in baculo-virus infected insect microsomes using 7-benzyloxy-4-trifluoromethylcoumarin as substrate after 20 mins by fluorescence detection assay; type: ADME, Microsome
[4] = Cardiovascular toxicity in human coronary arteries assessed as induction of vasoconstriction up to 10 uM after 30 mins; parameters: species or system Coronary artery; conditions: 0.5 h
Summary of the method: (§1)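 Ex vivo human arteries in tissue baths; test agent applied up to 10 µM and contraction recorded. Serotonin (10 µM) added to each bath at session end as the reference for maximal vessel contractility; contraction expressed as percent of serotonin maximum.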

[5] = Cardiovascular toxicity in human coronary arteries assessed as induction of vasoconstriction after 30 mins; parameters: species or system Coronary artery; conditions: for Activity: 0.5 h; for EC50 at 30 min: human coronary arteries; summary of the method: as §1
[6] = Cardiovascular toxicity in human coronary arteries assessed as induction of vasoconstriction after 30 mins relative to serotonin; parameters: species or system Coronary artery; summary of the method: as §1
Callithrix jacchus [7] = assay: Antimigraine activity in sc dosed marmosets assessed as inhibition of CGRP-induced increase in facial blood flow administered 30 mins post CGRP-challenge measured up to 105 mins by laser doppler flowmetry; type: functional, organism-based
Summary of the method: (§2)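 Anesthetized marmosets; facial blood flow raised by iv hαCGRP (10 µg/kg) at 45 min intervals (-30, 15, 60, 105 min). Antagonist given sc at 0 min (dose range 0.3–1 mg/kg). CGRP-induced changes in facial blood flow read by laser Doppler flowmetry.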

Callithrix jacchus [8] = assay: Antimigraine activity in marmosets assessed as inhibition of CGRP-induced increase in facial blood flow at 1 mg/kg, sc administered 30 mins post CGRP-challenge measured up to 105 mins by laser doppler flowmetry; type: functional, organism-based; parameters: dose 1 mg/kg; summary of the method: as §2

T1 sequence (P08684 whole entry): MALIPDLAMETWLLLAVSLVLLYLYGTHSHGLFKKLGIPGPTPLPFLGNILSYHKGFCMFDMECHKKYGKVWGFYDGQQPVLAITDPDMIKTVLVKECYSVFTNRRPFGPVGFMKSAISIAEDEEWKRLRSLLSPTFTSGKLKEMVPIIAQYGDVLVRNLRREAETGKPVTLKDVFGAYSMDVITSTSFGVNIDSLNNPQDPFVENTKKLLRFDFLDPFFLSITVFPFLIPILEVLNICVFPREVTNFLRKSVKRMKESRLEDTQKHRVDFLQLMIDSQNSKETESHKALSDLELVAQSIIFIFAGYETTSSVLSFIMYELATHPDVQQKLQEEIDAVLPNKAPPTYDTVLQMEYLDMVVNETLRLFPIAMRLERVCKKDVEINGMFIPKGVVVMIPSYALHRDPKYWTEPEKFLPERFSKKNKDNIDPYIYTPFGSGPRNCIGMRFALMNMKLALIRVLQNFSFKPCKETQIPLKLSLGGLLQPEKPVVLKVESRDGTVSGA
Sequence of Calcitonin gene-related peptide type 1 receptor (Q16602 whole entry, one chain of several): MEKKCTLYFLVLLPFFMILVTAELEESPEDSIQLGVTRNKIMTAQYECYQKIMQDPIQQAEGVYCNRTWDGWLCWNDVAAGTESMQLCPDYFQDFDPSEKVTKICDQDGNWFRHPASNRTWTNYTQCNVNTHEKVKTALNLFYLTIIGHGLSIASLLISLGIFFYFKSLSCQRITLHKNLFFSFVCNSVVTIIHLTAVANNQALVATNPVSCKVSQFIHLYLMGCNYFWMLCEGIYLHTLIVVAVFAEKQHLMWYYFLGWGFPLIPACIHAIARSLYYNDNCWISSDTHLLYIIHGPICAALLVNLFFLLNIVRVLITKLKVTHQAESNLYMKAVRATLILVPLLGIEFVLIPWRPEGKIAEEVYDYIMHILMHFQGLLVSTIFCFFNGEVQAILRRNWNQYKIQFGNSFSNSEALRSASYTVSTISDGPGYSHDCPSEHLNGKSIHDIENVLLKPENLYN

Structure (SMILES)	Ki [1]	IC50 (Cytochrome P450 3A4 [2])	further results
NC(=O)CC[C@@H](NC(=O)N1CCC(n2c(=O)[nH]c3ccccc32)CC1)C(=O)N1CCC(N2CCCCC2)CC1	> 1000 nM	–	–
O=C(N[C@@H](Cc1cc(Br)c(O)c(Br)c1)C(=O)N1CCC(N2CCCCC2)CC1)N1CCC(n2c(=O)[nH]c3ccccc32)CC1	> 1000 nM	–	–
CN(C)CCc1c[nH]c2ccc(C[C@H]3COC(=O)N3)cc12 [ZOLMITRIPTAN]	–	–	Activity [5]: Dose-dependent effect; EC50 at 30 min [5]: 40 nM; Emax at 0.5 h [6]: 39%
O=C(N[C@H](CCc1ccc(O)cc1)C(=O)N1CCC(N2CCCCC2)CC1)N1CCC(n2c(=O)[nH]c3ccccc32)CC1	2100 nM	–	–
O=C(O)CC[C@@H](NC(=O)N1CCC(n2c(=O)[nH]c3ccccc32)CC1)C(=O)N1CCC(N2CCCCC2)CC1	> 1000 nM	–	–
O=C(N[C@H](Cc1ccc2[nH]ncc2c1)C(=O)N1CCC(N2CCCCC2)CC1)N1CCC(N2Cc3ccccc3NC2=O)CC1	–	–	Activity [4]: Non-toxic; inhibition (Callithrix jacchus [7]): Dose-dependent effect
CC(=O)Nc1ccc(C[C@@H](NC(=O)N2CCC(n3c(=O)[nH]c4ccccc43)CC2)C(=O)N2CCC(N3CCCCC3)CC2)cc1	1900 nM	–	–
O=C(N[C@@H](Cc1ccc2[nH]ncc2c1)C(=O)N1CCC(N2CCCCC2)CC1)N1CCC(N2Cc3ccccc3NC2=O)CC1	–	7300 nM	inhibition (Callithrix jacchus [8]): inactive
O=C(N[C@@H](C(=O)N1CCC(N2CCCCC2)CC1)c1ccccc1)N1CCC(n2c(=O)[nH]c3ccccc32)CC1	> 1000 nM	–	–
CC(C)C[C@@H](NC(=O)N1CCC(n2c(=O)[nH]c3ccccc32)CC1)C(=O)N1CCC(N2CCCCC2)CC1	2400 nM	16000 nM	–
CNS(=O)(=O)Cc1ccc2[nH]cc(CCN(C)C)c2c1	–	–	Activity [5]: Dose-dependent effect; EC50 at 30 min [5]: 120 nM; Emax at 0.5 h [6]: 48%
O=C(N[C@H](CCc1ccccc1)C(=O)N1CCC(N2CCCCC2)CC1)N1CCC(n2c(=O)[nH]c3ccccc32)CC1	> 1000 nM	–	–

Now from value to compound, other results behind:

Ki [1]	IC50 (Cytochrome P450 3A4 [2])	Structure (SMILES)	further results
300 nM	–	O=C(N[C@H](Cc1ccccc1)C(=O)N1CCC(N2CCCCC2)CC1)N1CCC(n2c(=O)[nH]c3ccccc32)CC1	–
0.55 nM	23000 nM	O=C(N[C@H](Cc1ccc2nn[nH]c2c1)C(=O)N1CCC(N2CCCCC2)CC1)N1CCC(N2Cc3ccccc3NC2=O)CC1	–
32 nM	2500 nM	O=C(NC(Cc1ccc2[nH]ccc2c1)C(=O)N1CCC(N2CCCCC2)CC1)N1CCC(n2c(=O)[nH]c3ccccc32)CC1 (racemic)	–
0.55 nM	84 nM	O=C(N[C@H](Cc1csc2ccccc12)C(=O)N1CCC(N2CCCCC2)CC1)N1CCC(n2c(=O)[nH]c3ccccc32)CC1	IC50 (Cytochrome P450 3A4 [3]): 870 nM
28 nM	–	Cc1nc2cc(C[C@@H](NC(=O)N3CCC(N4Cc5ccccc5NC4=O)CC3)C(=O)N3CCC(N4CCCCC4)CC3)ccc2[nH]1	–
7.2 nM	30 nM	O=C(N[C@H](Cc1cccc2ccccc12)C(=O)N1CCC(N2CCCCC2)CC1)N1CCC(n2c(=O)[nH]c3ccccc32)CC1	–
68 nM	17000 nM	O=C(NC(Cc1ccc2[nH]ncc2c1)C(=O)N1CCC(N2CCCCC2)CC1)N1CCC(n2c(=O)[nH]c3ccccc32)CC1 (racemic)	Activity [4]: Non-toxic
84 nM	> 40000 nM	O=C(N[C@H](Cc1c[nH]c2ccccc12)C(=O)N1CCC(N2CCCCC2)CC1)N1CCC(n2c(=O)[nH]c3ccccc32)CC1	–
250 nM	1300 nM	O=C(N[C@H](Cc1ccc(-c2ccccc2)cc1)C(=O)N1CCC(N2CCCCC2)CC1)N1CCC(n2c(=O)[nH]c3ccccc32)CC1	–
2.5 nM	> 40000 nM	O=C(N[C@H](Cc1ccc(O)cc1)C(=O)N1CCC(N2CCCCC2)CC1)N1CCC(n2c(=O)[nH]c3ccccc32)CC1	–
0.65 nM	2400 nM	O=C(N[C@H](Cc1cc(Br)c(O)c(Br)c1)C(=O)N1CCC(N2CCCCC2)CC1)N1CCC(n2c(=O)[nH]c3ccccc32)CC1	–
230 nM	30 nM	O=C(N[C@H](Cc1ccc2ccccc2c1)C(=O)N1CCC(N2CCCCC2)CC1)N1CCC(n2c(=O)[nH]c3ccccc32)CC1	–
16 nM	100 nM	Cn1cc(C[C@@H](NC(=O)N2CCC(n3c(=O)[nH]c4ccccc43)CC2)C(=O)N2CCC(N3CCCCC3)CC2)c2ccccc21	–
0.27 nM	30000 nM	O=C(N[C@H](Cc1ccc2[nH]c(=O)oc2c1)C(=O)N1CCC(N2CCCCC2)CC1)N1CCC(N2Cc3ccccc3NC2=O)CC1	–
750 nM	–	Nc1ccc(C[C@@H](NC(=O)N2CCC(n3c(=O)[nH]c4ccccc43)CC2)C(=O)N2CCC(N3CCCCC3)CC2)cc1	–
0.65 nM	11000 nM	O=C1Cc2cc(C[C@@H](NC(=O)N3CCC(N4Cc5ccccc5NC4=O)CC3)C(=O)N3CCC(N4CCCCC4)CC3)ccc2N1	–
1400 nM	–	COc1ccc(C[C@@H](NC(=O)N2CCC(n3c(=O)[nH]c4ccccc43)CC2)C(=O)N2CCC(N3CCCCC3)CC2)cc1	–
